What was measured:
Rattus norvegicus [1] = experiment: In vivo inhibition of MAO-A in Sprague-Dawley rat assessed as 3-methoxytyramine level in brain striatum at 86 umol/kg, sc after 1 hr by HPLC/EC analysis relative to control; format: functional; design: scale not given: the % may be the effect or the level left
Procedure, shortened: (§1)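 Freely moving rats dosed subcutaneously and sacrificed 1 h later. Striatal DOPAC, 3-MT and 5-HIAA were measured post mortem and expressed as % of saline control (n = 4). Significance was by Student's t-test, P < 0.05.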

D(2) dopamine receptor = D(2) dopamine receptor (Homo sapiens, UniProt P14416); experiment: Antagonist activity at dopamine D2 receptor (unknown origin) expressed in HEK cells co-expressing Gqi5 assessed as inhibition of dopamine-induced effect by FLIPR assay; format: cell-based, HEK293
Sequence of D(2) dopamine receptor (P14416 whole entry): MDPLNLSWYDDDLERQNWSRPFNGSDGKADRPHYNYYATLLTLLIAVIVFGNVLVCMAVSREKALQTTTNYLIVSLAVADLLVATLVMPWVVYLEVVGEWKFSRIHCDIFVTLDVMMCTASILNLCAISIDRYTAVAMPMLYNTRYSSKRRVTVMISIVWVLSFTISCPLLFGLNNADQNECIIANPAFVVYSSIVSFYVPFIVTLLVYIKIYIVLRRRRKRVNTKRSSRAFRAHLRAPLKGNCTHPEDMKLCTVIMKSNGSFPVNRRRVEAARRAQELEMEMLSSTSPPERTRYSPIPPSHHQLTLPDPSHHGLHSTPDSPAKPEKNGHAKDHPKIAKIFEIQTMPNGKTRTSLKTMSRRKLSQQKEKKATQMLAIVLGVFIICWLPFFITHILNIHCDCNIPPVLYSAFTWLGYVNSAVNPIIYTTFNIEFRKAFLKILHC

Rattus norvegicus [2] = experiment: In vivo inhibition of MAO-A in Sprague-Dawley rat assessed as 5-hydroxyindoleacetic acid in brain striatum at 86 umol/kg, sc after 1 hr by HPLC/EC analysis relative to control; format: functional; design: scale not given: the % may be the effect or the level left; procedure, shortened: as §1
[3] = Metabolic stability in rat liver microsomes assessed as compound remaining at 5 uM after 60 mins by LC-MS/MS analysis; format: ADME; settings: read-out: Stability
Procedure, shortened: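 Incubation with rat liver microsomes, read as % of compound remaining after 60 min.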

[4] = target: T1, Amine oxidase [flavin-containing] B (Homo sapiens, UniProt P27338); experiment: Inhibition of human recombinant MAO-B assessed as kynuramine oxidation to 4-hydroxyquinoline after 40 mins by LC-MS/MS analysis
T1 sequence (P27338 whole entry): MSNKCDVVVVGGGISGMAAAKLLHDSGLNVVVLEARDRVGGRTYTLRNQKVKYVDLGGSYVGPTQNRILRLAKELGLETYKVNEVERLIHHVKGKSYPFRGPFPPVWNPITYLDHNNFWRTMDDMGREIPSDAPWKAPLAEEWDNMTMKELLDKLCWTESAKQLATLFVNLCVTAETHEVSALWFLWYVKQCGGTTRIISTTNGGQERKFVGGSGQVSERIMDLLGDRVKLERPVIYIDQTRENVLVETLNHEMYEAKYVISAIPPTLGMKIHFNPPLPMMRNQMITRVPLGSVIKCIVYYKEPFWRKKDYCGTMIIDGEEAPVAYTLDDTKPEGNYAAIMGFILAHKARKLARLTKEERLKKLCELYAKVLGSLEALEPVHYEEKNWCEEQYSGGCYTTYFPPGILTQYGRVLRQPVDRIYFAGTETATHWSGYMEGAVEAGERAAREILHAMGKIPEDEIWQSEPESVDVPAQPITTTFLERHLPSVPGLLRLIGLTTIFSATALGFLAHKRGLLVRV
Procedure, shortened: (§2)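 Human MAO A and MAO B inhibition using kynuramine as a mixed substrate for both isoforms. IC50 is given as the mean ± SE of duplicate determinations.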

[5] = target: T2, Amine oxidase [flavin-containing] A (Homo sapiens, UniProt P21397); experiment: Inhibition of human recombinant MAO-A assessed as kynuramine oxidation to 4-hydroxyquinoline after 40 mins by LC-MS/MS analysis; procedure, shortened: as §2
T2 sequence (P21397 whole entry): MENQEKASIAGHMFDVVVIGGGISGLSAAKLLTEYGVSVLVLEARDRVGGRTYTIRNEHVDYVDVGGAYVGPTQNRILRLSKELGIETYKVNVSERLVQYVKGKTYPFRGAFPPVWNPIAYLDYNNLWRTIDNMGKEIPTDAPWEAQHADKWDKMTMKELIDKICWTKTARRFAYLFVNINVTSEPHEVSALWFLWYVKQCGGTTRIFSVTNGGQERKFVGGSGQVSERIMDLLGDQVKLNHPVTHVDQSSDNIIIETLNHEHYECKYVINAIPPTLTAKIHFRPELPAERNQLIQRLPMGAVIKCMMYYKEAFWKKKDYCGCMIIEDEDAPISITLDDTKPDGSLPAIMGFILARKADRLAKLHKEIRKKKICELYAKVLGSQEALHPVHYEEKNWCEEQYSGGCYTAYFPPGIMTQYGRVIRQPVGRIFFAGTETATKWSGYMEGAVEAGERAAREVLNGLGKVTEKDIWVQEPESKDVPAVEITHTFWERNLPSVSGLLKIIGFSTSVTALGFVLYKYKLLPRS

Rattus norvegicus [6] = experiment: In vivo inhibition of MAO-A in Sprague-Dawley rat assessed as 3,4-dihydroxyphenylacetic acid level in brain striatum at 86 umol/kg, sc after 1 hr by HPLC/EC analysis relative to control; format: functional; design: scale not given: the % may be the effect or the level left; procedure, shortened: as §1
[7] = target: T1, Amine oxidase [flavin-containing] B; experiment: Inhibition of MAO-B (unknown origin)
[8] = target: T2, Amine oxidase [flavin-containing] A; experiment: Inhibition of MAO-A (unknown origin)

| SMILES | Activity (Rattus norvegicus [1]) | IC50 (D(2) dopamine receptor) | Activity (Rattus norvegicus [2]) | remaining at 1 h, 5 µM [3] | IC50 [4] | IC50 [5] | Activity (Rattus norvegicus [6]) | IC50 [7] | IC50 [8] |
| --- | --- | --- | --- | --- | --- | --- | --- | --- | --- |
| Nc1ccc2oc(=O)c(CN3CCCC3)cc2c1 | 170% | 16.3 µM | 72% | 80% | > 100 µM | 3.77 µM | 45% | – | – |
| O=C(O)c1cc2cc([N+](=O)[O-])ccc2oc1=O | – | – | – | – | – | – | – | 19.5 nM | 67.6 nM |

Reference: ChEMBL document CHEMBL3112537, “A novel series of 6-substituted 3-(pyrrolidin-1-ylmethyl)chromen-2-ones as selective monoamine oxidase (MAO) A inhibitors” (Eur J Med Chem, 2014)
